Assay results published in PubChem BioAssay.
Activity calls are given as the source filed them.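 How the source made its calls, unless noted: active means inhibition above 20% together with a positive visual image hit; inconclusive means visual image hit but inhibition not above 20%; inactive means no visual image hit.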

Assays:
[1] = inhibitors of TNFa-induced NFkB p65 translocation, primary screen, imaging, HUVEC, MLSMR starter and 10KST1 sets (AID 438); conditions: HUVEC TNFa-induced p65 nuclear translocation; cell count: measured here: nuclei count (cytotoxicity indicator), at 2.08 µM; inhibition: at 2 µM, stronger effect = higher value, 0% TNFa-plus-vehicle, 100% no-TNFa wells;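 further: compound added about 3h40 before a 20 min TNFalpha stimulation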;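 on inhibition: signal is the nuclear over cytoplasmic p65 intensity ratio per well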
[2] = inhibitors of E-selectin induction by TNFa, primary screen, imaging, HUVEC, immunofluorescence, MLSMR starter and 10KST1 sets (AID 487;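 active means visually confirmed hit in the image check and inhibition above 20%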;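 on inhibition: signal is fraction of cell area covered by stained E-selectin grains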;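 on nuclei count: 100% = median nuclei count of all wells on the same plate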); conditions: HUVEC TNFalpha-induced E-selectin immunofluorescence imaging, at 2 µM; inhibition: stronger effect = higher value; nuclei count: measured here: cell number, toxicity
[3] = DUSP6 inhibitors restoring Erk phosphorylation by chemical complementation, primary imaging in DUSP6-transfected HeLa (AID 609;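 active means compounds giving at least 50% inhibition in the cell-based MKP-3 phosphatase rescue imaging test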;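 on inhibition: phospho-Erk level distribution per well compared with pooled transfected vehicle control wells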); conditions: HeLa MKP-3 transfected, phospho-Erk imaging KS statistic, at 10 µM, cells stimulated with TPA for 15 min
[4] = target: Dual specificity protein phosphatase 6 (Homo sapiens) (UniProt Q16828); experiment: as above; conditions: HeLa MKP-3 transfected, phospho-Erk imaging KS statistic; at 10 µM; stronger effect = higher value; cells stimulated with TPA for 15 min
Sequence of Dual specificity protein phosphatase 6 (Homo sapiens) (Q16828 whole entry, looked up): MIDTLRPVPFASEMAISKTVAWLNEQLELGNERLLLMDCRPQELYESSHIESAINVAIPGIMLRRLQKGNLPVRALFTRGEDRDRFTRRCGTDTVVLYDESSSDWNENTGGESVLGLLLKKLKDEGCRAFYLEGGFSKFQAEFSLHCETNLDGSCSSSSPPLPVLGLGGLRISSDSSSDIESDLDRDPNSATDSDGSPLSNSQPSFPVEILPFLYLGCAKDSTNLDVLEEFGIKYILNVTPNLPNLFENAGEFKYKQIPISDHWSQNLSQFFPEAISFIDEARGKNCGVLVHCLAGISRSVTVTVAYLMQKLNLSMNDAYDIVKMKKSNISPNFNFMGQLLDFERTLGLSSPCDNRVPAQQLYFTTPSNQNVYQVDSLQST

[5] = target: Voltage-gated potassium channel subunit beta-2 (Rattus norvegicus) (UniProt P62483); experiment: KvBeta enzyme negative modulators, primary screen, biochemical, NADPH fluorescence (AID 622;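 active means fluorescence slope higher than the sample average by over 3 SD, cut at about -0.22 in these data, passing the limit was not always enough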;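 further: slope of raw intensity against log time taken from 70 to 1610 s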); conditions: recombinant KvBeta, 4-cyanobenzaldehyde reduction, at 10 µM, stronger effect = higher value
Sequence of Voltage-gated potassium channel subunit beta-2 (Rattus norvegicus) (P62483 whole entry, looked up): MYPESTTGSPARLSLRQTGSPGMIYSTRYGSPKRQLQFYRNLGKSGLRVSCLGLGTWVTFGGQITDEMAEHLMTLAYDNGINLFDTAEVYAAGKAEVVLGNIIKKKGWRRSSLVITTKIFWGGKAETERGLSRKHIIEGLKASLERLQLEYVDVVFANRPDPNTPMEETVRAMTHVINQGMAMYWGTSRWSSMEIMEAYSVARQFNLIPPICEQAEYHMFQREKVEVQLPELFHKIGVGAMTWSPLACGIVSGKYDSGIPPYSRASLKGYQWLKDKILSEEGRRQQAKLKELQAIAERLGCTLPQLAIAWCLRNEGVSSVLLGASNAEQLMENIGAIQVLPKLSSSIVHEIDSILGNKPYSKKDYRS

[6] = target: Voltage-gated potassium channel subunit beta-2 (Rattus norvegicus) (UniProt P62483); experiment: KvBeta positive modulators, primary screen, biochemical, NADPH fluorescence (AID 623;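 active means NADPH fluorescence slope more negative than the mean of all samples by about 3 SD, 99.7% confidence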;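 further: fluorescence intensity change per second fitted from 20 to 320 s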); conditions: Recombinant KvBeta, NADPH fluorescence decrease slope, 10 min; at 10 µM; stronger effect = lower value
[7] = target: Alpha-2C adrenergic receptor (Homo sapiens) (UniProt P18825); experiment: modulators of alpha2C/GIRK thallium flux, primary screen, cell-based, HEK293 alpha2C/GIRK1/2 (AID 624;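 active means fluorescence slope after compound addition differing from the mean of all screened samples at 99.7% confidence, in either direction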;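 further: slope of fluorescence ratio to pre-addition baseline per second over 15 to 24 s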); conditions: thallium flux BTC fluorescence, at 10 µM, actives lie on both sides
Sequence of Alpha-2C adrenergic receptor (Homo sapiens) (P18825 whole entry, looked up): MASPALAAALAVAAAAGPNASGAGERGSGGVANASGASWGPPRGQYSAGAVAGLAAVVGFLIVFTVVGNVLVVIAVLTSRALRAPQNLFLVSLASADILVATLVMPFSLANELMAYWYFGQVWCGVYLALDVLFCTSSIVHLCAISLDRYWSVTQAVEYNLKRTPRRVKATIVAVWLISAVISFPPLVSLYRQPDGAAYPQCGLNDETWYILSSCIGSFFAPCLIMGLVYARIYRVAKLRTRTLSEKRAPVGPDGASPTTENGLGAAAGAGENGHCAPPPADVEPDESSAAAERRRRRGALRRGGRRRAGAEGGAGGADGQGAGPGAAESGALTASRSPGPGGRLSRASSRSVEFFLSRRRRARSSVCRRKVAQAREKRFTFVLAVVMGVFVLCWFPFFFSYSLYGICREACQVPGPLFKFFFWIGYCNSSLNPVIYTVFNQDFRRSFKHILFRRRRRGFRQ

[8] = inhibitors of larval lipid processing in zebrafish, primary screen, whole organism, PED6 fluorescence, gall bladder and intestine (AID 686;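 active means a full or partial loss of lipid-probe fluorescence in the fish gall bladder, intestine or both, judged by eye; inactive means no fluorescence loss, or compound toxic to the fish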;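 further: larvae 5 to 7 days old with five fish per well; signal comes from phospholipase A2 cleavage of quenched PED6 carried via bile; overnight exposure to compound and PED6 before scoring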); conditions: Zebrafish larvae PED6 lipid processing, fluorescence scoring; screened at 20 µM (by protocol)
Outline: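 System: live zebrafish larvae aged 5-7 days, whole organism; measure: graded gall bladder and intestinal fluorescence inhibition per well; incubation: overnight exposure; reagent: ingested quenched lipid PED6 at 100 nM; signal: By-eye fluorescence microscopy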

[9] = inhibitors of Chlamydomonas gravitaxis, primary screen, whole organism, Chlamydomonas reinhardtii, WT vs cilia-less mutant, absorbance, 96-well (AID 463189;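 active means inhibition at or above 50% relative to wild type and mutant plate controls; inactive means inhibition below 50%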;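 further: 0% = wild type cc124 cells in DMSO and 100% = ciliumless bld1 mutant cells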); conditions: OD600 absorbance, 2 days, at 10 µM, stronger effect = higher value
[10] = measured here: cell density z-score
[11] = measured here: nuclear c-Myc green intensity z-score
[12] = measured here: nuclear pErk red intensity z-score, stronger effect = higher value

Compound	cell count [1]	inhibition [1]	inhibition [2]	nuclei count [2]	z-score [3, 10]	z-score [3, 11]	z-score [3, 12]	inhibition [4]	fluorescence slope [5]	NADPH fluorescence slope [6]	slope [7]	outcome [8]	inhibition [9]
CCn1c(SC(C)C(=O)O)nc2sc3c(c2c1=O)CCC3 (stereo unspecified)	614	-11.3% (inactive)	46% (inactive)	108%	0.34	-0.588	-0.0983	-2.29% (inactive)	-0.401 (inactive)	-3.8e-05 (inactive)	0.0197 (active)	inactive	7.74% (inactive)
CCOc1ccc(C2/C(=C(/O)c3ccc(F)cc3)C(=O)C(=O)N2CCCN(C)C)cc1 (stereo unspecified)	564	-4.5% (inactive)	-17% (inactive)	186%	-0.359	0.0868	-0.309	-1.12% (inactive)	-0.388 (inactive)	-3e-05 (inactive)	0.00504 (inactive)	inactive	-0.349% (inactive)
Cc1cc(C)nc(NC2=NCC(=O)N2c2ccccc2)n1	599	-3.5% (inactive)	-130% (inactive)	136%	1.19	-0.204	-1.47	3.97% (inactive)	-0.493 (inactive)	-3.7e-05 (inactive)	0.00515 (inactive)	inactive	-0.727% (inactive)
CCn1c(SCC(=O)O)nc2sc3c(c2c1=O)CCC3	664	-3.3% (inactive)	9.9% (inactive)	171%	-0.751	-1.02	-0.615	2.71% (inactive)	-0.405 (inactive)	-5.6e-05 (inactive)	0.00483 (inactive)	inactive	-0.935% (inactive)
CC(=O)N=C(N)Sc1nc2ccccc2[nH]1	570	-2.8% (inactive)	-55% (inactive)	161%	-0.578	0.85	0.434	22.1% (inactive)	-0.462 (inactive)	-0.000171 (inactive)	0.00501 (inactive)	inactive	4.16% (inactive)
OC(CNCCCN1CCCCC1)COc1ccccc1 (stereo unspecified)	630	-6.2% (inactive)	-169% (inactive)	178%	-0.145	0.177	0.518	17% (inactive)	-0.512 (inactive)	-7.1e-05 (inactive)	0.00429 (inactive)	inactive	5.42% (inactive)
CCOc1ccc(CC2CC(=O)NC2=O)cc1 (stereo unspecified)	622	2.8% (inactive)	-113% (inactive)	185%	-0.992	-0.148	1.17	-0.159% (inactive)	-0.484 (inactive)	-9.9e-05 (inactive)	0.00492 (inactive)	inactive	9.39% (inactive)
CCCCn1c(-c2ccc(Cl)cc2)nc2c(=O)n(C)c(=O)[nH]c21	453	-18.9% (inactive)	-400% (inactive)	197%	0.0253	-0.817	1.4	11% (inactive)	-0.398 (inactive)	-5.4e-06 (inactive)	0.00511 (inactive)	inactive	-2.64% (inactive)
Cc1cc(Cl)ccc1OCC(=O)OC(C)C(=O)N(C)C (stereo unspecified)	356	-24% (inactive)	-194% (inactive)	168%	1.09	0.169	-0.845	5.26% (inactive)	-0.439 (inactive)	-0.000171 (inactive)	0.00631 (inactive)	inactive	7.97% (inactive)
O=C(c1ccco1)N1CCN(CCOCCOc2cccc3ccccc23)CC1	473	-5.4% (inactive)	-81.6% (inactive)	121%	-1.67	-0.183	1.98	-2.07% (inactive)	-0.504 (inactive)	-0.000107 (inactive)	0.00477 (inactive)	inactive	16.4% (inactive)
COc1ccc(-c2nn3c(C4CCCCC4)nnc3s2)cc1OC	580	-19.9% (inactive)	-19.9% (inactive)	159%	-0.887	0.0164	0.338	-18.6% (inactive)	-0.442 (inactive)	-0.000143 (inactive)	0.00441 (inactive)	inactive	25.1% (inactive)
COc1ccc(-c2nnc3sc(COc4ccccc4)nn23)cc1	645	-8.4% (inactive)	-95.8% (inactive)	154%	-0.369	-0.469	-1.07	4.72% (inactive)	-0.445 (inactive)	-0.000151 (inactive)	0.00767 (inactive)	inactive	150% (active)
Cc1ccc(S(=O)(=O)N2CCC(N3CCCCCC3)CC2)cc1	449	-31.4% (inactive)	-231% (inactive)	163%	0.833	-1.65	0.596	1.04% (inactive)	-0.29 (inactive)	-8.7e-06 (inactive)	0.0051 (inactive)	inactive	116% (active)
CC(=O)Nn1cnc2c(c1=O)C1(CCCC1)Cc1ccccc1-2	520	-1.9% (inactive)	29.6% (inactive)	113%	-0.985	1.83	1.16	-2.69% (inactive)	-0.382 (inactive)	-2e-06 (inactive)	0.0042 (inactive)	inactive	43% (inactive)
CCOc1ccc(CCNC(=O)C(O)c2ccccc2)cc1 (stereo unspecified)	632	-0.6% (inactive)	18.6% (inactive)	150%	-1.06	0.643	-0.425	5.57% (inactive)	-0.517 (inactive)	-4.4e-05 (inactive)	0.0068 (inactive)	inactive	25.5% (inactive)
CCCC(=O)N1CCN(c2nc(CC(C)C)c3c(c2C#N)CCC3)CC1	529	-8.3% (inactive)	-117% (inactive)	130%	-0.247	0.583	0.103	-5.26% (inactive)	-0.5 (inactive)	-1.9e-05 (inactive)	0.00433 (inactive)	inactive	-3.24% (inactive)
C=CCNc1nc(-c2ccc(O)c(C(N)=O)c2)cs1	651	-7.7% (inactive)	-37.4% (inactive)	154%	1.4	-1.92	0.332	7.48% (inactive)	-0.465 (inactive)	-0.000295 (inactive)	0.00459 (inactive)	inactive	22.9% (inactive)
COc1cccc(OCCN2CCN(c3ncnc4c3cnn4-c3ccccc3)CC2)c1	555	-23.4% (inactive)	-98.5% (inactive)	166%	0.225	-1.36	0.0914	-11.5% (inactive)	-0.519 (inactive)	-3.9e-05 (inactive)	0.00443 (inactive)	inactive	48.3% (inactive)
O=C(Nc1nc(=O)c2ccccc2s1)c1ccccc1	647	5.5% (inactive)	-58.7% (inactive)	158%	0.159	-0.389	0.0783	9.61% (inactive)	-0.505 (inactive)	-4.5e-05 (inactive)	0.00905 (active)	inactive	13.1% (inactive)
Cc1cc(COc2ccccc2OCCN2CCN(C)CC2)no1	551	-2.5% (inactive)	-128% (inactive)	134%	0.378	-1.63	0.134	5.95% (inactive)	-0.514 (inactive)	-6.1e-05 (inactive)	0.0049 (inactive)	inactive	9.35% (inactive)
COCCCNC(=O)C(C#N)c1nc2ccccc2nc1N1CCCC1 (stereo unspecified)	459	12.6% (inactive)	-130% (inactive)	156%	1.4	0.549	-0.292	7.83% (inactive)	-0.000219 (active)	0 (inactive)	0.0065 (inactive)	inactive	-2.67% (inactive)
CCCSc1nc(C)c(CC(=O)OCC)c(=O)[nH]1	573	-10.2% (inactive)	-162% (inactive)	138%	-0.128	-1.19	1.09	1.98% (inactive)	-0.508 (inactive)	-6e-05 (inactive)	0.008 (inactive)	inactive	6.42% (inactive)
Cc1nnc2n(-c3ccccc3)c(=O)c3c4c(sc3n12)CC(C)CC4 (stereo unspecified)	573	-1.3% (inactive)	37.3% (inactive)	92.6%	-0.0616	0.767	-0.493	16.1% (inactive)	-0.396 (inactive)	1.3e-06 (inactive)	0.00538 (inactive)	inactive	-24.5% (inactive)
CCCOC(=O)CSC1=C(C#N)C(c2ccccc2OC)C(C#N)C(=O)N1 (stereo unspecified)	496	-3.9% (inactive)	-60% (inactive)	136%	-0.969	0.676	0.273	-2.07% (inactive)	-0.5 (inactive)	-7.4e-05 (inactive)	0.00543 (inactive)	inactive	-12.6% (inactive)
Cn1ncc2nnn(-c3ccccc3)c(=O)c21	492	-0.2% (inactive)	-10.3% (inactive)	107%	-0.32	1.71	-1.2	-1.12% (inactive)	-0.497 (inactive)	-0.000269 (inactive)	0.00475 (inactive)	inactive	-10.6% (inactive)
COc1cccc(Cn2c(NCC(C)C)nc3c2c(=O)n(C)c(=O)n3C)c1	341	3.2% (inactive)	-77.7% (inactive)	127%	-0.509	0.441	1.11	-0.624% (inactive)	-0.385 (inactive)	4.1e-05 (inactive)	0.00489 (inactive)	inactive	-12.8% (inactive)
COC(=O)C1=C(C)N=C2SC(C)C(=O)N2C1c1cccc(F)c1 (stereo unspecified)	346	-0.4% (inactive)	-96.3% (inactive)	129%	0.762	-0.181	-0.313	12.3% (inactive)	-0.485 (inactive)	-4.6e-05 (inactive)	0.00444 (inactive)	inactive	-8.16% (inactive)
